The subject of assay [1] is CHO. The assay is described as follows: Radiosensitizing activity against chinese hamster cells was determined in the presence of the sensitizer under nitrogen at a concentration of 1.0 mM. It is filed as functional, Cricetulus griseus. A digest of the protocol: (§1)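 V-79 Chinese hamster monolayers (exponentially growing, MEM with 15% fetal calf serum), about 200 cells per dish. Made hypoxic by purging sealed containers with 95% N2/5% CO2 for 1 h. Drug at maximum nontoxic concentration (1 mM or less) for 2 h at 37 °C. Cobalt-60 irradiation, 1400 rad, at room temperature. Medium replaced, colonies counted after 6 days; % survival.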

Assay [2] is described as follows: Sensitizer enhancement ratio was determined by dividing the Do value obtained from the control radiation survival curve by the Do value obtained from the radiation survival curve. It is filed as functional.
In a further assay the test system is V79. Briefly: Inhibitory activity against hypoxic Chinese hamster cells(V-79) in culture by colony formation assay. The format is functional. The following applies: Cricetulus griseus, read-out: ED50 (the source's name).
Assay [3] is described as follows: Sensitizer enhancement ratio(SER) was determined. The format is functional.
For assay [4], the system named is CHO. Briefly: Radiosensitizing activity against chinese hamster cells was determined in the presence of the sensitizer under nitrogen at a concentration of 0.010 mM. The format is functional, Cricetulus griseus. A digest of the protocol: as §1

Our source for the Survivals, SER and EC50 values is ChEMBL document CHEMBL1121970, “Potential radiosensitizing agents. 5. 2-Substituted benzimidazole derivatives” (1982).

With `COCC(O)Cn1c(S(C)(=O)=O)nc2ccccc21` (stereo unspecified), the Survivals in the assay on CHO [1] is listed as 25.8%. For the same compound, in assay [2], the SER is 1. Further, the EC50 in the assay with V79 was 3200 µM.
On the same counts, the results for `COCC(O)Cn1c(C(C)=O)nc2cc([N+](=O)[O-])ccc21` (stereo unspecified) are 11.3%, 1.2 and greater than 5000 µM.
On the same counts, the results for `COCC(O)Cn1c(C(N)=O)nc2ccccc21` (stereo unspecified) are 21%, 1.1 and greater than 5000 µM.
On the same counts, the results for `COCC(O)Cn1c(C#N)nc2ccccc21` (stereo unspecified) are 23%, 1 and 1200 µM.
For the compound `CCOC(=O)Cn1c([N+](=O)[O-])nc2cc([N+](=O)[O-])ccc21`, the Survivals in the assay with CHO [1] turned out to be 26.7%. Also, the EC50 in the assay with V79 stood at 16 µM. Further, the SER in assay [3] came out at 1.
Regarding `COCC(O)Cn1c(C(C)=O)nc2ccccc21` (stereo unspecified), the Survivals with CHO [1] is on record as 23%. Also, the SER in assay [2] was 1. In the assay on V79, the EC50 is greater than 5000 µM.
On the same counts, the results for `COCC(O)Cn1c([N+](=O)[O-])nc2ccccc21` (stereo unspecified) are 9.4%, 2 and 4800 µM.
On the same counts, the results for `COCC(O)Cn1c(C(F)(F)F)nc2ccc([N+](=O)[O-])cc21` (stereo unspecified) are 17.6%, 1.2 and 3000 µM.
On the same counts, the results for `COCC(O)Cn1c(C(F)(F)F)nc2cc([N+](=O)[O-])ccc21` (stereo unspecified) are 13.8%, 1.4 and greater than 5000 µM.
As for `COCC(O)Cn1c(C(F)(F)F)nc2ccccc21` (stereo unspecified), in the assay on CHO [1], the Survivals is 22%. For the same compound, in assay [2], the SER was 1.1. In addition, in the assay with V79, the EC50 is greater than 5000 µM.
For the compound `CCOC(=O)Cn1c([N+](=O)[O-])nc2ccc([N+](=O)[O-])cc21`, the Survivals in the assay on CHO [4] worked out at 22.9%. The EC50 in the assay with V79 turned out to be 6 µM. Further, the SER in assay [3] amounted to 1.
Turning to `CCOC(=O)Cn1c([N+](=O)[O-])nc2ccccc21`, the Survivals in the assay on CHO [1] came out at 2.7%. The SER in assay [2] amounted to 2.3. Also, in the assay with V79, the EC50 was 300 µM.
